Measured values taken from ChEMBL document CHEMBL4190284, “Exploring the Sponge Consortium Plakortis symbiotica-Xestospongia deweerdtae as a Potential Source of Antimicrobial Compounds and Probing the Pharmacophore for Antituberculosis Activity of Smenothiazole A by Diverted Total Synthesis” (J Nat Prod, 2017).
Converted amounts (≈) assume the structure as drawn.

Tests used:
[1] = system: Mycobacterium tuberculosis; assay: Antitubercular activity against Mycobacterium tuberculosis H37Rv by broth microdilution Alamar blue assay; assay type: functional
Outline: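 Mtb H37Rv growth was measured by broth microdilution Alamar blue assay (MABA). Percentage inhibition at each concentration gave the MIC, defined as the lowest concentration preventing visible bacterial growth. Rifampicin served as positive control. Values are means of three experiments.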

[2] = system: Panel NCI-60 (60 carcinoma cell lines); assay: Cytotoxicity against human NCI60 cells assessed as cell growth at 10 uM relative to control; assay type: cell-based
Outline: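 Single-dose screen at 10 μM across the full NCI 60 cell line panel; read-out was percent cell growth.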

[3] = system: A2058; assay: Cytotoxicity against human A2058 cells assessed as reduction in cell viability; assay type: functional, cell-based
[4] = system: Vero; assay: Cytotoxicity against African green monkey Vero cells assessed as reduction in cell viability; assay type: cell-based; settings: Chlorocebus sabaeus
[5] = system: Plasmodium falciparum; assay: Antiplasmodial activity against Plasmodium falciparum W2 assessed as parasite growth inhibition relative to control; assay type: functional
[6] = system: DU-145; assay: Cytotoxicity against human DU145 cells assessed as reduction in cell viability; assay type: functional, cell-based

| Compound | MIC [1] | also measured |
| --- | --- | --- |
| C=C(C/C=C(\C)C(=O)N[C@H](C(=O)N1CCC[C@H]1c1nccs1)C(C)C)Cc1ccccc1 | > 128 µg/mL | Activity [2]: > 90% |
| CC1=C(O)[C@@](C)(CCCCCCCCCCCCc2ccc(O)cc2)OC1=O | > 128 µg/mL |  |
| C/C(=C\C/C(=C\Cl)Cc1ccccc1)C(=O)N[C@H](C(=O)N1CCC[C@H]1c1nccs1)C(C)C | 4.1 µg/mL (≈ 8.43 µM) | IC50 [3]: 20 µM; IC50 [4]: > 128 µg/mL; growth inhibition (GI) [5]: 55%; IC50 [6]: 15 µM |
| CC1=C(O)[C@@](C)(CCCCC[C@H](C)CCCCc2ccc(O)cc2)OC1=O | > 128 µg/mL |  |
| CC1=C(O)[C@@](C)(CCCCC[C@H](C)CCCCc2ccc(O)c(O)c2)OC1=O | > 128 µg/mL |  |
| CO[C@H]1/C=C/O[C@@]2(C)Oc3c(C)c(O)c4c(O)c(c(/C=N/N5CCN(C)CC5)c(O)c4c3C2=O)NC(=O)/C(C)=C\C=C\[C@H](C)[C@H](O)[C@@H](C)[C@@H](O)[C@@H](C)[C@H](OC(C)=O)[C@@H]1C [RIFAMPIN] | 0.1 µg/mL (≈ 0.122 µM) |  |
